Laboratory results published in ChEMBL document CHEMBL4368872, “Synthesis and anticonvulsant activity of phenoxyacetyl derivatives of amines, including aminoalkanols and amino acids” (Medchemcomm, 2018).
Activity calls are given as the source filed them. The calls are words filed in the database; no cut-off is given here.

Assays:
[1] = system: Mus musculus; assay: Anticonvulsant activity in CF-1 mouse model of maximal electroshock-induced seizure assessed as suppression of tonic hind limb extension at 30 mg/kg, ip measured at 0.5 hrs post dose; format: functional, organism-based
How it was run: (§1)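 Mice dosed i.p. and given maximal electroshock at 50 mA. Read-out is protection, reported as number protected / number tested at 0.25, 0.5, 1 and 4 h after dosing.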

[2] = system: Mus musculus; assay: Anticonvulsant activity in CF-1 mouse model of maximal electroshock-induced seizure assessed as suppression of tonic hind limb extension at 100 mg/kg, ip measured at 0.5 hrs post dose; format: functional, organism-based; how it was run: as §1
[3] = system: Mus musculus; assay: Anticonvulsant activity in CF-1 mouse model of maximal electroshock-induced seizure assessed as suppression of tonic hind limb extension at 300 mg/kg, ip measured at 0.5 hrs post dose; format: functional, organism-based; how it was run: as §1
[4] = system: Mus musculus; assay: Anticonvulsant activity in CF-1 mouse model of maximal electroshock-induced seizure assessed as suppression of tonic hind limb extension at 30 mg/kg, ip measured at 4 hrs post dose; format: functional, organism-based; how it was run: as §1
[5] = system: Mus musculus; assay: Anticonvulsant activity in CF-1 mouse model of maximal electroshock-induced seizure assessed as suppression of tonic hind limb extension at 100 mg/kg, ip measured at 4 hrs post dose; format: functional, organism-based; how it was run: as §1
[6] = system: Mus musculus; assay: Anticonvulsant activity in CF-1 mouse model of maximal electroshock-induced seizure assessed as suppression of tonic hind limb extension at 300 mg/kg, ip measured at 4 hrs post dose; format: functional, organism-based; how it was run: as §1
[7] = system: Mus musculus; assay: Anticonvulsant activity in CF-1 mouse model of subcutaneous pentylenetetrazole-induced seizure assessed as reduction in convulsions at 30 mg/kg, ip measured at 0.5 hrs post dose; format: functional, organism-based
How it was run: (§2)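 Mice dosed i.p., then given pentylenetetrazole 85 mg/kg in 0.9% NaCl s.c. into the posterior midline of the neck. Seizures watched for at least 30 min. Scored as protected / tested at 0.5 and 4 h.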

[8] = system: Mus musculus; assay: Anticonvulsant activity in CF-1 mouse model of subcutaneous pentylenetetrazole-induced seizure assessed as reduction in convulsions at 100 mg/kg, ip measured at 0.5 hrs post dose; format: functional, organism-based; how it was run: as §2
[9] = system: Mus musculus; assay: Anticonvulsant activity in CF-1 mouse model of subcutaneous pentylenetetrazole-induced seizure assessed as reduction in convulsions at 300 mg/kg, ip measured at 0.5 hrs post dose; format: functional, organism-based; how it was run: as §2
[10] = system: Mus musculus; assay: Anticonvulsant activity in CF-1 mouse model of subcutaneous pentylenetetrazole-induced seizure assessed as reduction in convulsions at 30 mg/kg, ip measured at 4 hrs post dose; format: functional, organism-based; how it was run: as §2
[11] = system: Mus musculus; assay: Anticonvulsant activity in CF-1 mouse model of subcutaneous pentylenetetrazole-induced seizure assessed as reduction in convulsions at 100 mg/kg, ip measured at 4 hrs post dose; format: functional, organism-based; how it was run: as §2
[12] = system: Mus musculus; assay: Anticonvulsant activity in CF-1 mouse model of subcutaneous pentylenetetrazole-induced seizure assessed as reduction in convulsions at 300 mg/kg, ip measured at 4 hrs post dose; format: functional, organism-based; how it was run: as §2
[13] = Neurotoxicity in CF-1 mouse at 30 mg/kg, ip measured after 0.5 hrs by rotarod test; format: toxicity, organism-based; conditions: in vivo
How it was run: (§3)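 Mice dosed i.p. were placed on a 1 in. knurled rod turning at 6 rpm. Toxicity was scored as failure to keep balance for at least 1 min, i.e. falling off three or more times. Results are reported as animals showing toxicity / animals tested at each time point.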

[14] = Neurotoxicity in CF-1 mouse at 100 mg/kg, ip measured after 0.5 hrs by rotarod test; format: toxicity, organism-based; conditions: in vivo; how it was run: as §3
[15] = Neurotoxicity in CF-1 mouse at 300 mg/kg, ip measured after 0.5 hrs by rotarod test; format: toxicity, organism-based; conditions: in vivo; how it was run: as §3
[16] = Neurotoxicity in CF-1 mouse at 30 mg/kg, ip measured after 4 hrs by rotarod test; format: toxicity, organism-based; conditions: in vivo; how it was run: as §3
[17] = Neurotoxicity in CF-1 mouse at 100 mg/kg, ip measured after 4 hrs by rotarod test; format: toxicity, organism-based; conditions: in vivo; how it was run: as §3
[18] = Neurotoxicity in CF-1 mouse at 300 mg/kg, ip measured after 4 hrs by rotarod test; format: toxicity, organism-based; conditions: in vivo; how it was run: as §3
[19] = system: Mus musculus; assay: Anticonvulsant activity in CF-1 mouse model of maximal electroshock-induced seizure assessed as suppression of tonic hind limb extension at 100 mg/kg, ip measured at 0.25 hrs post dose; format: functional, organism-based; how it was run: as §1
[20] = system: Mus musculus; assay: Anticonvulsant activity in CF-1 mouse model of maximal electroshock-induced seizure assessed as suppression of tonic hind limb extension at 100 mg/kg, ip measured at 1 hr post dose; format: functional, organism-based; how it was run: as §1
[21] = Neurotoxicity in CF-1 mouse at 100 mg/kg, ip measured after 0.25 hrs by rotarod test; format: toxicity, organism-based; conditions: in vivo; how it was run: as §3
[22] = Neurotoxicity in CF-1 mouse at 100 mg/kg, ip measured after 1 hr by rotarod test; format: toxicity, organism-based; conditions: in vivo; how it was run: as §3

| SMILES | Activity [1] | Activity [2] | Activity [3] | Activity [4] | Activity [5] | Activity [6] | Activity [7] | Activity [8] | Activity [9] | Activity [10] | Activity [11] | Activity [12] | Activity [13] | Activity [14] | Activity [15] | Activity [16] | Activity [17] | Activity [18] | Activity [19] | Activity [20] | other results |
| --- | --- | --- | --- | --- | --- | --- | --- | --- | --- | --- | --- | --- | --- | --- | --- | --- | --- | --- | --- | --- | --- |
| Cc1cccc(C)c1OCC(=O)NC(C)C(=O)O (stereo not drawn) | inactive | inactive | inactive | inactive | inactive | inactive | inactive | inactive | inactive | inactive | inactive | inactive | Non-Toxic | Non-Toxic | Non-Toxic | Non-Toxic | Non-Toxic | Non-Toxic |  |  |  |
| Cc1cccc(C)c1OCC(=O)N[C@@H](C)C(=O)O | inactive | inactive | inactive | inactive | inactive | inactive | inactive | inactive | inactive | inactive | inactive | inactive | Non-Toxic | Non-Toxic | Non-Toxic | Non-Toxic | Non-Toxic | Non-Toxic |  |  |  |
| CCC(NC(=O)COc1c(C)cc(C)cc1C)C(N)=O (stereo not drawn) | inactive | inactive | Active | inactive | inactive | inactive | inactive | inactive | inactive | inactive | inactive | inactive | Non-Toxic | Non-Toxic |  | Non-Toxic | Non-Toxic | Non-Toxic | inactive | inactive | Activity [21]: Non-Toxic; Activity [22]: Non-Toxic |
| Cc1cccc(C)c1OCC(=O)N[C@@H](C)CO | inactive | inactive | Active | inactive | inactive | Active | inactive | inactive | inactive | inactive | inactive | inactive |  |  |  | Non-Toxic |  |  |  |  |  |
| CCC(CO)NC(=O)COc1c(C)cc(C)cc1C (stereo not drawn) | inactive | inactive | Active | inactive | inactive | inactive | inactive | inactive | inactive | inactive | inactive | inactive | Non-Toxic |  |  | Non-Toxic | Non-Toxic | Non-Toxic | inactive | inactive | Activity [21]: Non-Toxic; Activity [22]: Non-Toxic |
| Cc1cc(C)c(OCC(=O)NCC(O)c2ccccc2)c(C)c1 (stereo not drawn) | inactive | inactive | inactive | inactive | inactive | inactive | inactive | inactive | inactive | inactive | inactive | inactive | Non-Toxic | Non-Toxic | Toxic | Non-Toxic | Non-Toxic | Non-Toxic |  |  |  |
| Cc1cccc(C)c1OCC(=O)N[C@H](C)C(N)=O | inactive | inactive | Active | inactive | inactive | inactive | inactive | inactive | inactive |  | inactive | inactive | Non-Toxic |  |  | Non-Toxic | Non-Toxic | Non-Toxic | inactive | inactive | Activity [21]: Non-Toxic |
| Cc1cccc(C)c1OCC(=O)NCCc1ccccc1 | inactive | inactive | inactive | inactive | inactive | inactive | inactive | inactive | inactive | inactive | inactive | inactive | Non-Toxic | Non-Toxic |  | Non-Toxic | Non-Toxic | Non-Toxic |  |  |  |
